From ChEMBL document CHEMBL3259777, “The cannabinoid acids, analogs and endogenous counterparts” (Bioorg Med Chem, 2014)

Legend:
[1] = Antiinflammatory activity in LPS-induced mouse […] cells assessed as PGJ2 synthesis at 10 uM relative to control; type: functional, RAW264.7
Mus musculus [2] = organism: Mus musculus; experiment: Stimulation of phospholipase A2 in mouse brain synaptosomes using [1-14C]phosphotidylcholine as substrate assessed as arachidonic acid release relative to control; type: subcellular
RAW [3] = experiment: Antiinflammatory activity in mouse RAW cells assessed as arachidonic acid release at 6 uM after 1 hr by liquid scintillation counting analysis in presence of [14C]-arachidonic acid relative to control; type: functional
Method in brief: (§1)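 RAW cells labelled 2 hr with 14C-arachidonic acid, then medium changed to RPMI + 0.1% BSA. Cells treated 1 hr with non-radioactive test agent added in 10 µl DMSO; DMSO alone as control. Release counted by LSC on a 0.1 ml medium aliquot, expressed as treated/control, means ± SD.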

Mus musculus [4] = experiment: Antiinflammatory activity in mouse peritonitis model assessed as reduction of pro-inflammatory cell migration into peritoneal cavity at 0.3 mg/kg, po; type: functional; parameters: scale not given: the % may be the effect or the level left
Method in brief: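 Mouse peritonitis induced by thioglycollate challenge. Compound given orally, and migration of pro-inflammatory cells into the peritoneal cavity quantified.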

[5] = Antiinflammatory activity in LPS-induced mouse […] cells assessed as PGJ2 synthesis at 3 uM in presence of polyclonal antiGPR18 relative to control; type: functional, RAW264.7
RAW [6] = experiment: Antiinflammatory activity in mouse RAW cells assessed as arachidonic acid release at 3 uM after 1 hr by liquid scintillation counting analysis in presence of [14C]-arachidonic acid relative to control; type: functional; method in brief: as §1
[7] = Antiinflammatory activity in LPS-induced mouse […] cells assessed as PGJ2 synthesis at 3 uM relative to control; type: functional, RAW264.7
RAW [8] = experiment: Antiinflammatory activity in mouse RAW cells assessed as arachidonic acid release at 12 uM after 1 hr by liquid scintillation counting analysis in presence of [14C]-arachidonic acid relative to control; type: functional; method in brief: as §1
RAW [9] = experiment: Antiinflammatory activity in mouse RAW cells assessed as arachidonic acid release at 1.5 uM after 1 hr by liquid scintillation counting analysis in presence of [14C]-arachidonic acid relative to control; type: functional; method in brief: as §1
RAW [10] = experiment: Antiinflammatory activity in mouse RAW cells assessed as arachidonic acid release at 24 uM after 1 hr by liquid scintillation counting analysis in presence of [14C]-arachidonic acid relative to control; type: functional; method in brief: as §1
Cannabinoid receptor 1 = Cannabinoid receptor 1 (Homo sapiens, UniProt P21554); experiment: Binding affinity to CB1 receptor (unknown origin)
[11] = Inhibition of MMP-3 release in TNF alpha-induced HFLS cells at 10 uM; type: functional; conditions: Homo sapiens
[12] = Drug metabolism in dog hepatocytes assessed as parent compound remaining after 2 hrs; type: ADME, cell-based, Canis lupus familiaris, Hepatocyte; conditions: read-out: Stability
Mus musculus [13] = experiment: Antiinflammatory activity in mouse assessed as adhering leukocytes at 1 mg/kg, po after 6 hrs relative to vehicle-treated control; type: functional
Method in brief: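 Given orally in oil over 0.01 to 1.0 mg/kg. Peritoneal cells collected from mice 6 hours after dosing and cultured 18-20 hours before leukocyte adhesion was measured. Compared with vehicle-dosed mice.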

[14] = Drug metabolism in rat hepatocytes assessed as parent compound remaining after 2 hrs; type: ADME, cell-based, Hepatocyte; conditions: read-out: Stability
Blood [15] = experiment: Induction of LXA4 production in human blood at 1 to 30 uM incubated for 5 hrs by ELISA; type: functional
[16] = Plasma concentration in patient at 20 mg, po after 2 hrs; type: ADME, organism-based; conditions: human
Method in brief: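 Single oral 20 mg dose in humans. Plasma sampled two hours post-dose, reported as mean ± R.S.D., n=9; glucuronide measured as well.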

[17] = Induction of LXA4 production in HFLS cells at 1 to 30 uM incubated for 1 hr followed by TNF-alpha challenge for 18 hrs by ELISA relative to control; type: functional, Homo sapiens
Mus musculus [18] = experiment: Antiinflammatory activity in mouse assessed as reduction of IL-1beta/TNF-alpha-induced leukocyte count in air pouches at 0.1 mg/kg/day; type: functional; parameters: scale not given: the % may be the effect or the level left
Method in brief: (§2)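 Mouse acute inflammation: IL-1β and TNFα injected into air pouches formed on the back. Drug dosed daily, and leukocytes counted in pouch exudates.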

Mus musculus [19] = experiment: Reduction of cell invasion to peritoneum in zymosan-A-induced FVB mouse peritonitis model at 1.5 mg/kg, iv by mass spectrometry; type: functional; parameters: scale not given: the % may be the effect or the level left
Rattus norvegicus [20] = experiment: Analgesic activity in rat assessed as reversal of mechanical hyperalgesia at 0.1 to 1 mg/kg, po; type: functional; conditions: dose mg/kg 0.1-1
Mus musculus [21] = experiment: Induction of LXA4 production in zymosan-A-induced FVB mouse peritonitis model at 1.5 mg/kg, iv by mass spectrometry relative to control; type: functional
[22] = Drug metabolism in cynomolgus monkey hepatocytes assessed as parent compound remaining after 2 hrs; type: ADME, cell-based, Hepatocyte; conditions: read-out: Stability
Rattus norvegicus [23] = experiment: Reversal of PAF-induced allodynia in ip dosed rat after 40 to 60 mins by paw withdrawal test; type: functional
Method in brief: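 Rat tonic inflammatory pain model with platelet-activating factor injected into the hind paw. Doses of 3, 4.5, 6.8, 10.1 and 15.2 mg/kg given i.p. Paw withdrawal threshold to mechanical pressure read 40-60 min post-drug. Approximate ED-50 estimated from the dose-response curve for reversal of PAF-induced allodynia.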

Blood [24] = experiment: Induction of LXA4 production in human blood at 25 uM after 1 hr in presence of 12/15 LOX inhibitor baicalein relative to control; type: functional
[25] = Drug metabolism in human hepatocytes assessed as parent compound remaining after 2 hrs; type: ADME, cell-based, Hepatocyte; conditions: read-out: Stability
Mus musculus [26] = experiment: Antiinflammatory activity in mouse assessed as reduction of IL-1beta/TNF-alpha-induced leukocyte count in air pouches at 0.2 mg/kg/day; type: functional; parameters: scale not given: the % may be the effect or the level left; method in brief: as §2

Sequence of Cannabinoid receptor 1 (P21554 whole entry): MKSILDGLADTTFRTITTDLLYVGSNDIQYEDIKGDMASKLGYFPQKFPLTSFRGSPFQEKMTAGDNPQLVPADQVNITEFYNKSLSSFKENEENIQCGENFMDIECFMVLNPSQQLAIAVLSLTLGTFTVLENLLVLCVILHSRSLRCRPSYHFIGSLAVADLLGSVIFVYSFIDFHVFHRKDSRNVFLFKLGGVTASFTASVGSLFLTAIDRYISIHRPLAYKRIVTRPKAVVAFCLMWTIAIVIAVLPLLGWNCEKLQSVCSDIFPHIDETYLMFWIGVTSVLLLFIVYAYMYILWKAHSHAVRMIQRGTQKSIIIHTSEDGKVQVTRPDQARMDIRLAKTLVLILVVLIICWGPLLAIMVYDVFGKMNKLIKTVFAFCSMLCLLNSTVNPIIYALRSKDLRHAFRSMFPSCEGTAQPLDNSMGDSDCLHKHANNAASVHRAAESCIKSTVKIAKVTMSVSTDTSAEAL

CCCCC/C=C\C/C=C\C/C=C\CCCCC(=O)NCC(=O)O
Activity [1]: 203%

CCCCC/C=C\C/C=C\C/C=C\C/C=C\CCCC(=O)N[C@@H](C)C(=O)O
Activity [1]: 212%

CCCCCCCC/C=C\CCCCCCCC(=O)NC(C)(C)C(=O)O
Activity [1]: 118%

CCCCC/C=C\C/C=C\C/C=C\C/C=C\CCCC(=O)NC(C)(C)C(=O)O
Activity [1]: 220%

CCCCCc1cc(O)c2c(c1)OC(C)(C)[C@@H]1CCC(C(=O)O)=C[C@@H]21
Activity (Mus musculus [2]): 20%

CCCCC/C=C\C/C=C\C/C=C\C/C=C\CCCC(=O)NCC(=O)O [ARACHIDONOYL GLYCINE]
T/C (RAW [3]): 1.4 | Activity (Mus musculus [4]): 60% | Activity [5]: 50% | Activity [1]: 213% | T/C (RAW [6]): 1.2 | Activity [7]: 100% | T/C (RAW [8]): 1.85 | T/C (RAW [9]): 1 | T/C (RAW [10]): 2.95

CCCCCCC(C)(C)c1cc(O)c2c(c1)OC(C)(C)[C@@H]1CC=C(C(=O)O)C[C@@H]21 [LENABASUM]
Ki (Cannabinoid receptor 1): 5.7 nM | inhibition at 10 µM [11]: 88% | remaining at 2 h [12]: 90% | Activity (Mus musculus [13]): 24% | remaining at 2 h [14]: 103% | Ratio (Blood [15]): 2 | concentration at 2 h [16]: 599 ng/mL | Ratio [17]: 2 | Activity (Mus musculus [18]): 42.3% | Activity (Mus musculus [19]): 75% | Activity (Rattus norvegicus [20]): <=60% | Ratio (Mus musculus [21]): 7 | remaining at 2 h [22]: 86% | ED50 (Rattus norvegicus [23]): 4.2 mg/kg | Activity (Blood [24]): >90% | remaining at 2 h [25]: 83% | Activity (Mus musculus [26]): 65.5%

CCCCCCCCCCCCCCCC(=O)NCC(=O)O [PALMITOYL GLYCINE]
Activity [1]: 100%
